Data: ChEMBL document CHEMBL1127495, “A recombinant human stromelysin catalytic domain identifying tryptophan derivatives as human stromelysin inhibitors” (J Med Chem, 1994)

Tests used:
Stromelysin-1 [1] = biological target: T1, Stromelysin-1 (Homo sapiens, UniProt P08254); experiment: In vitro inhibition of recombinant stromelysin catalytic domain.
Stromelysin-1 [2] = biological target: T1, Stromelysin-1; experiment: (§1) Inhibition of recombinant stromelysin catalytic domain (SCD)
Outline: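 E. coli-expressed human stromelysin catalytic domain (Phe-100 to Pro-273), expressed without propeptide so needing no activation, at 100 nM (10 nM for the hydroxamate peptide). A405 read over 3 min at room temperature.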

Stromelysin-1 [3] = biological target: T1, Stromelysin-1; experiment: as §1; remark: listed apart in the source
Stromelysin-1 [4] = biological target: T1, Stromelysin-1; experiment: Inhibition of full length stromelysin isolated from cultured human cells (FLS).
Stromelysin-1 [5] = biological target: T1, Stromelysin-1; experiment: Inhibition of full length stromelysin isolated from cultured human cells (FLS)

T1 sequence (P08254 whole entry, the tested form may be a part): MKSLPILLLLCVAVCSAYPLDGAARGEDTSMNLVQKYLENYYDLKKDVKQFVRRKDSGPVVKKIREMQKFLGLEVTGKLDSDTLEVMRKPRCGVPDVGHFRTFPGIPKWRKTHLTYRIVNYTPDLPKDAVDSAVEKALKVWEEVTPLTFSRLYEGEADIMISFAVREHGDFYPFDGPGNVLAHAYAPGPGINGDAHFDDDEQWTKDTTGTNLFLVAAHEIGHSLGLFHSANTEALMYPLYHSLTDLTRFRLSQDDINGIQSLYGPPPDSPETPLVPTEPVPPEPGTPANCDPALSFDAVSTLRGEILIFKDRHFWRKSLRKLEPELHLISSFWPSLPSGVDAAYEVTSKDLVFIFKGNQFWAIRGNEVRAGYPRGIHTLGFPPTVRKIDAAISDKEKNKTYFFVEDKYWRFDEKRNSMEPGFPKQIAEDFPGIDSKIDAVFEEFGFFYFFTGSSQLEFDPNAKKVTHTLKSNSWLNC

Row | Compound | IC50 (Stromelysin-1 [1]) [µM] | Ki (Stromelysin-1 [3]) [µM] | also measured
1 | NNC(=O)[C@H](Cc1ccc(O)cc1)NC(=O)OCc1ccccc1 | > 500 |  | 
2 | O=C(N[C@@H](Cc1c[nH]c2ccccc12)C(=O)O)c1ccccc1 |  |  | IC50 (Stromelysin-1 [2]): < 500 µM
3 | CC(=O)N[C@@H](Cc1ccc(O)cc1)C(=O)O [ACETYL TYROSINE] | > 500 |  | 
4 | O=C(N[C@H](Cc1ccc(O)cc1)C(=O)O)OCc1ccccc1 | 432 | 356 | IC50 (Stromelysin-1 [4]): 450 µM; Ki (Stromelysin-1 [5]): 377 µM
5 | O=C(N[C@H](Cc1ccccc1)C(=O)O)OCc1ccccc1 | > 500 |  | IC50 (Stromelysin-1 [4]): > 500 µM
6 | O=C(N[C@@H](Cc1c[nH]c2ccccc12)C(=O)ON1C(=O)CCC1=O)OCc1ccccc1 | 13 | 11 | 
7 | CC(=O)N[C@H](Cc1c[nH]c2ccccc12)C(=O)O |  |  | IC50 (Stromelysin-1 [2]): < 500 µM
8 | NC(=O)[C@H](Cc1ccc(O)cc1)NC(=O)OCc1ccccc1 | > 500 |  | 
9 | O=C(N[C@H](Cc1c[nH]c2ccccc12)C(=O)O)OCC1c2ccccc2-c2ccccc21 |  |  | IC50 (Stromelysin-1 [2]): < 500 µM
10 | CC(=O)N[C@H](Cc1ccc(O)cc1)C(=O)O | > 500 |  | 
11 | CC(C)(C)OC(=O)N[C@H](Cc1c[nH]c2ccccc12)C(=O)O |  |  | IC50 (Stromelysin-1 [2]): < 500 µM
12 | O=C(N[C@@H](Cc1ccccc1)C(=O)O)OCc1ccccc1 | 40 | 33 | IC50 (Stromelysin-1 [4]): 99 µM; Ki (Stromelysin-1 [5]): 83 µM
13 | O=C(N[C@@H](Cc1ccc(O)cc1)C(=O)O)OCc1ccccc1 | 24 | 20 | IC50 (Stromelysin-1 [4]): 22 µM; Ki (Stromelysin-1 [5]): 18 µM
14 | CC(=O)N[C@@H](Cc1c[nH]c2ccccc12)C(=O)O [ACETYLTRYPTOPHAN] |  |  | IC50 (Stromelysin-1 [2]): < 500 µM
15 | CC(C)(C)OC(=O)N[C@@H](Cc1ccc(O)cc1)C(=O)O |  |  | IC50 (Stromelysin-1 [2]): < 500 µM
16 | NC(=O)[C@H](Cc1c[nH]c2ccccc12)NC(=O)OCc1ccccc1 |  |  | IC50 (Stromelysin-1 [2]): < 500 µM

Now from value to molecule, other results behind:

Row | IC50 (Stromelysin-1 [1]) [µM] | Ki (Stromelysin-1 [3]) [µM] | Compound | also measured
17 | > 500 |  | N[C@H](Cc1c[nH]c2ccccc12)C(=O)O [D-TRYPTOPHAN] | 
18 | > 500 |  | N[C@@H](Cc1c[nH]c2ccccc12)C(=O)O [TRYPTOPHAN] | 
19 | 34 | 28 | CC(C)(C)OC(=O)N[C@@H](Cc1cn(C=O)c2ccccc12)C(=O)O | 
20 | 10 | 8 | CC(C)(C)OC(=O)N[C@@H](Cc1c[nH]c2ccccc12)C(=O)O | 
21 | 102 | 84 | CC(C)(C)OC(=O)N[C@@H](Cc1c[nH]c2ccccc12)C(=O)ON1C(=O)CCC1=O | 
22 | 500 |  | O=C(N[C@@H](Cc1c[nH]c2ccccc12)C(=O)O)OCC1c2ccccc2-c2ccccc21 | 
23 | 63 | 52 | Cc1cc(C)c(S(=O)(=O)n2cc(C[C@H](NC(=O)OC(C)(C)C)C(=O)O)c3ccccc32)c(C)c1 | 
24 | 145 | 120 | O=C(/C=C/c1ccco1)N[C@@H](Cc1c[nH]c2ccccc12)C(=O)O | 
25 | > 500 |  | CC(C)(C)OC(=O)N[C@H](Cc1ccc(O)cc1)C(=O)O | 
